Calls of active or inactive are those of the source. No cut-off for these calls is given here.
Assays:
[1] = system: S49; experiment: Cytotoxicity against HGPRTase- and protein kinase-deficient mouse S49 cells assessed as growth inhibition at 1 mM; type: functional, cell-based
Procedure, shortened: (§1)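 S49 mouse T-lymphoma cells, pre-grown 24 h to keep growth exponential and asynchronous, were plated at 10^5 cells/mL in complete Dulbecco's modified Eagle medium. Agents were added in 30 mM NaHCO3. After 72 h at 37 °C, cells were counted by Coulter counter. Initial density was subtracted and growth expressed as a fraction of drug-free wells. EC50 was read from the percent-inhibition versus concentration plot, reported as mean ± SE. Trypan blue was used to check cytolysis.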

[2] = system: S49; experiment: Cytotoxicity against HGPRTase-deficient mouse S49 cells assessed as growth inhibition after 72 hrs by trypan blue exclusion assay; type: functional, cell-based; settings: S49, 72 h; procedure, shortened: as §1
[3] = system: S49; experiment: Cytotoxicity against wild type mouse S49 cells assessed as growth inhibition after 72 hrs by trypan blue exclusion assay; type: functional, cell-based; settings: S49, 72 h; procedure, shortened: as §1
[4] = system: S49; experiment: Cytotoxicity against HGPRTase- and protein kinase-deficient mouse S49 cells assessed as growth inhibition; type: functional, cell-based; procedure, shortened: as §1
[5] = system: S49; experiment: Cytotoxicity against HGPRTase-deficient mouse S49 cells assessed as growth inhibition at 1000 uM after 72 hrs by trypan blue exclusion assay; type: functional, cell-based; procedure, shortened: as §1
[6] = system: S49; experiment: Cytotoxicity against wild type mouse S49 cells assessed as growth inhibition at 200 uM after 72 hrs by trypan blue exclusion assay; type: functional; settings: S49, 72 h, read-out: GI; procedure, shortened: as §1
[7] = system: S49; experiment: Cytotoxicity against HGPRTase-, protein kinase- and phosphodiesterase-deficient mouse S49 cells assessed as growth inhibition; type: functional, cell-based; procedure, shortened: as §1
[8] = system: S49; experiment: Cytotoxicity against HGPRTase-deficient mouse S49 cells assessed as growth inhibition in presence of 4-(3-butoxy-4-methoxybenzyl)-2-imidazolone
[9] = system: S49; experiment: Cytotoxicity against HGPRTase-deficient mouse S49 cells assessed as growth inhibition in presence of theophylline
[10] = Drug degradation in Eagle's medium containing 10 % heat-inactivated horse serum assessed as parent compound after 3 days by reverse-phase liquid chromatography; type: physicochemical; settings: read-out: Stability
Procedure, shortened: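 Agent at 0.5 mM was incubated without cells for 3 days at 37 °C in Dulbecco's modified Eagle medium with 10% heat-inactivated horse serum. Aliquots were diluted 5:1 with methanol, filtered (0.45 μm), and analysed by reverse-phase C18 LC.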

[11] = system: S49; experiment: Cytotoxicity against HGPRTase-deficient mouse S49 cells assessed as growth inhibition at 100 uM after 72 hrs by trypan blue exclusion assay; type: functional, cell-based; procedure, shortened: as §1
[12] = system: S49; experiment: Cytotoxicity against HGPRTase-deficient mouse S49 cells assessed as growth inhibition at 500 uM after 20 to 49 hrs by time-course study; type: functional, cell-based
Procedure, shortened: (§2)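 Growth of HGPRTase-deficient S49 cells was followed over time with 0.5 mM agent, compared with drug-free cultures. The cAMP comparator was given with 0.2 mM theophylline.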

[13] = system: S49; experiment: Cytotoxicity against HGPRTase-deficient mouse S49 cells assessed as growth inhibition at 500 uM after 20 to 49 hrs by time-course study in presence of theophylline; type: functional, cell-based; procedure, shortened: as §2
[14] = system: S49; experiment: Cytotoxicity against wild type mouse S49 cells assessed as growth inhibition after 24 hrs by time-course study; type: functional, cell-based

Structure (SMILES) | EC50 [2] [µM] | EC50 [3] [µM] | other results
CCCC(=O)O[C@@H]1[C@@H]2OP(=O)(O)OC[C@H]2O[C@H]1n1cnc2c(N)ncnc21 |  |  | growth inhibition (GI) [1]: inactive
CCCCCCCCCCCCCCCCCCCCCC(=O)O[C@@H]1[C@@H]2OP(=O)(O)OC[C@H]2O[C@H]1n1cnc2c(=S)[nH]cnc21 | 120 |  | 
CCCC(=O)O[C@@H]1[C@@H]2OP(=O)(O)OC[C@H]2O[C@H]1n1cnc2c(=S)[nH]cnc21 | 426 | 137 | EC50 [4]: 250 µM
CC(C)C(=O)O[C@@H]1[C@@H]2OP(=O)(O)OC[C@H]2O[C@H]1n1cnc2c(=S)[nH]cnc21 | 479 | 23 | 
CC(C)C(=O)O |  |  | growth inhibition (GI) [5]: inactive
O=P1(O)OC[C@H]2O[C@@H](n3cnc4c(=S)[nH]cnc43)[C@H](O)[C@@H]2O1 | > 1000 | 200 | inhibition of growth at 200 µM [6]: 40%
CCCCCCCCCCCCCCCC(=O)O[C@@H]1[C@@H]2OP(=O)(O)OC[C@H]2O[C@H]1n1cnc2c(=S)[nH]cnc21 | 65 | 6 | growth inhibition (GI) [7]: Active; growth inhibition (GI) [8]: Active; growth inhibition (GI) [9]: Active; remaining at 72 h [10]: 20%
CCCCCCCCCCCC(=O)O[C@@H]1[C@@H]2OP(=O)(O)OC[C@H]2O[C@H]1n1cnc2c(=S)[nH]cnc21 | 109 | 10 | 
CCCCCCCCCCCC(=O)O |  |  | growth inhibition (GI) [11]: inactive
CCCCCC(=O)O [HEXANOATE] | > 1000 |  | 
CC(=O)O[C@@H]1[C@@H]2OP(=O)(O)OC[C@H]2O[C@H]1n1cnc2c(=S)[nH]cnc21 | 655 | 210 | 
CCCCCCCCCCCCCCCC(=O)O [PALMITIC ACID] | 500 |  | 
OC[C@H]1O[C@@H](n2cnc3c(S)ncnc32)[C@H](O)[C@@H]1O [THIOINOSINE] | 400 | 0.25 | 
CCCC(=O)Nc1ncnc2c1ncn2[C@@H]1O[C@@H]2COP(=O)(O)O[C@H]2[C@H]1OC(=O)CCC |  |  | growth inhibition (GI) [12]: Active; growth inhibition (GI) [13]: Active
Sc1ncnc2nc[nH]c12 [MERCAPTOPURINE ANHYDROUS] | > 1000 | 8 | growth inhibition (GI) [14]: Active
CC(C)(C)C(=O)O[C@@H]1[C@@H]2OP(=O)(O)OC[C@H]2O[C@H]1n1cnc2c(=S)[nH]cnc21 | 237 | 33 | 
CCCCCC(=O)O[C@@H]1[C@@H]2OP(=O)(O)OC[C@H]2O[C@H]1n1cnc2c(=S)[nH]cnc21 | 210 | 10 | 
